Screening data deposited in PubChem BioAssay by several laboratories.
M1 agonist = M1 muscarinic receptor agonism. CHO-M1 cells, Fluo-4 calcium fluorescence, agonist mode; stronger effect = higher value. B-score at 10 µM. hit rate 3% among 64,000. AID 626;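 active means fluorescence rise, raw or as B-score row- and column-corrected plate score, outside the 99.7% band of its plate's samples, either direction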
AP ELISA ortho = orthogonal test for alternative complement pathway inhibitors. Human serum alternative complement pathway, LPS-coated ELISA, C3 deposition; tested in compound mixtures. inhibition, % at 5 µM. hit rate 0.08% among 62,000. AID 1235;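 active means inhibition above 30% in each of the two pooled mixtures holding the compound, so the lower value exceeds 30%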;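 further: 0% = serum in Mg-EGTA without compound and 100% = EDTA serum blank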
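Assay system: human serum alternative complement pathway, C3 deposition on LPS-coated wells; Dosing: 5 µM per compound in ten-compound mixtures; Detection: Anti-C3 ELISA, OD 450 nm; Buffer or medium: Mg2+-EGTA GVB++ buffer containing human serum at 1:15 dilution; Timing: 1 h at 37 °C; Replication: two different pools per compound.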
mHtt clearance = compounds clearing mutant huntingtin protein. inhibition, % at 1.5 µM. HeLa Exon1htt(103Q)mCFP, aggregate imaging; zero = plate's median compound well. hit rate 0.42% among 47,000;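 active means inhibition of aggregate fluorescence above about 70%, also judged a hit by eye on the cell image, limit read from the data, passing the limit was not always enough; inconclusive means no rule stated for this call; inactive means not judged a hit on image review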;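 further: cells exposed to compound for three days before fixation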
D1 allo mod = allosteric modulators of human D1 dopamine receptor. B-score at 10 µM. hit rate 5.9% among 58,000. P21728. HEK293 D1, CRE-luciferase, dopamine EC30 potentiation; actives deviate in either direction;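 active means luminescence count or its row- and column-corrected plate score outside the 99.7% band of the plate's sample wells, on either side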
Target sequence (P21728 whole entry, looked up): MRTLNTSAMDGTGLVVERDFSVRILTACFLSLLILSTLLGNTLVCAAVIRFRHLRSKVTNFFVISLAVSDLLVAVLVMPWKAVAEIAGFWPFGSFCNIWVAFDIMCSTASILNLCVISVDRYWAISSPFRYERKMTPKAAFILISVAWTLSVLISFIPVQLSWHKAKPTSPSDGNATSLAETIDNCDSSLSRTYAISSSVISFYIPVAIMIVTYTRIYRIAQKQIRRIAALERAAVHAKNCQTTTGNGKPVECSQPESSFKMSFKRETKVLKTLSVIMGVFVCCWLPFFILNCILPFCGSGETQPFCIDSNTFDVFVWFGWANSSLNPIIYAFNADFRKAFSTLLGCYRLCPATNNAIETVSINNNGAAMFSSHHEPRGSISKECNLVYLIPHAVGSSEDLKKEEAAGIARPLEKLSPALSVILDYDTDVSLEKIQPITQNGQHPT
M1 antagonist = blocks the rat M1 muscarinic receptor response to acetylcholine; P08482; CHO-M1 cells, Fluo-4 calcium, ACh EC80 antagonist mode; stronger effect = lower value; B-score at 10 µM; hit rate 3.4% among 64,000; AID 628;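 active means calcium fluorescence response, raw or row-and-column corrected B-score, differing from the plate sample mean either way at a set confidence level, mostly lower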
M1 ag confirm = confirmation of rat M1 muscarinic receptor agonists | shares compounds with M1 agonist | CHO-M1 cells, Fluo-4 calcium fluorescence, agonist mode; actives lie on both sides | fluorescence change (max-min) at 10 µM | hit rate 19% among 1,700;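 active means fluorescence change differs from the solvent-only DMSO control mean at a set confidence level in both duplicate runs; inconclusive means differs from solvent-only control mean in just one of two runs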;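 further: an EC20 dose of acetylcholine follows compound addition during the same imaging run; raw fluorescence intensity difference in instrument units with no normalization to controls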
M4 agonist ctr = activates rat M4 receptor in counter-screen for M1 agonists; hit rate 9% among 1,700; AID 1741; shares compounds with M1 agonist; CHO M4/Gqi5 cells, Fluo-4 calcium fluorescence, agonist mode; actives lie on both sides; fluorescence change (max-min) at 10 µM;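 active means fluorescence change differing from the plate's solvent-only control wells at 99.7% confidence in both duplicates, whether higher or lower; inconclusive means differs from solvent controls in only one of two duplicates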
M1 antag confirm = M1 muscarinic receptor (rat) antagonism, confirmed; hit rate 43% among 1,700; shares compounds with M1 antagonist; CHO-M1 cells, Fluo-4 calcium, ACh EC80 antagonism; stronger effect = lower value; AID 677; calcium response (max-min fluorescence) at 10 µM;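 active means calcium response below the same-plate mean of wells given acetylcholine alone at its 80%-effect dose, minus 3 SD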;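 further: raw fluorescence intensity difference in arbitrary instrument units and not normalized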
mGluR4 antag = mGluR4 (human) activity, M1 antagonist secondary assay; hit rate 0.9% among 1,700; fluorescence response (max-min) at 10 µM; CHO-mGluR4 calcium flux, Fluo-4 fluorescence, glutamate EC80; stronger effect = lower value; shares compounds with M1 antagonist;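 active means fluorescence response below the plate's average for near-maximal glutamate wells, less 3 SD of those wells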;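 further: raw unnormalized fluorescence span taken in the window right after glutamate addition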
Active calls of the source: *. This is a sample that favours compounds with a hit; in the whole collection about 9% have one here.

O=C(CCCN1C(=O)c2ccccc2C1=O)OC1CSCC1NC(=O)c1ccccc1 (centres undefined) was read as mHtt clearance 44.
O=C(Nc1nnc(-c2ccc(Cl)cc2)o1)C1CCCCC1 was read as M1 agonist 0.49, AP ELISA ortho 2, D1 allo mod -0.52 and M1 antagonist 0.31.
Screening COn1c(=O)c(-c2ccc(Cl)cc2)[n+]([O-])c2ccccc21 returned M1 agonist -0.23, AP ELISA ortho 13, mHtt clearance 14, D1 allo mod 0.48 and M1 antagonist -0.17.
`COCCn1c(SCc2nc3ccccc3s2)nc2ccccc21` gave M1 agonist 0.46, AP ELISA ortho 15, D1 allo mod 1.5 and M1 antagonist 0.011.
`O=C(C1CCCN(S(=O)(=O)c2cccnc2)C1)N1CCn2c1nc1ccccc12` (centres undefined) gave M1 agonist -1.6, AP ELISA ortho 3, mHtt clearance -126, D1 allo mod 0.079 and M1 antagonist 0.31.
Screening COn1c(=O)c(-c2cccs2)[n+]([O-])c2ccccc21 returned mHtt clearance 4.
For CCOc1ccc(N(CC(=O)NC2CCCC2)S(=O)(=O)c2c(C)[nH]c(=O)[nH]c2=O)cc1 the results were M1 agonist 0.7, AP ELISA ortho 8, mHtt clearance -43, D1 allo mod -0.91 and M1 antagonist 0.13.
`O=c1[nH]c2cc3c(cc2cc1CN(Cc1nnnn1CC1CCCO1)C1CCCCC1)OCO3` (centres undefined) gave M1 agonist 3.6*, AP ELISA ortho 9, M1 antagonist -0.089, M1 ag confirm 93* and M4 agonist ctr inconclusive.
For COc1ccc(-c2noc(Cc3ccccc3OC)n2)cc1 the results were M1 agonist -0.012, AP ELISA ortho 10, D1 allo mod 1.3 and M1 antagonist -0.39.
Screening CCCCCCNC(=O)C(C#N)c1nc2ccccc2nc1N1CCOCC1 (centres undefined) returned M1 agonist 156*, AP ELISA ortho 10, mHtt clearance -38, D1 allo mod 0.16, M1 antagonist 0.63, M1 ag confirm 179* and M4 agonist ctr 1619*.
For CCS(=O)CCSc1nc2ccccc2s1 (centres undefined) the results were mHtt clearance 10.
For O=C1C2=C(Nc3ccccc3SC2c2ccco2)c2ccccc21 (centres undefined) the results were M1 agonist active, AP ELISA ortho 13, mHtt clearance 74*, D1 allo mod -0.76, M1 antagonist 0.14, M1 ag confirm inconclusive and M4 agonist ctr -65.
For CC(=Nc1ccc(O)cc1)c1sc2ccccc2c1O the results were M1 agonist 36*, AP ELISA ortho 12, D1 allo mod -0.58, M1 antagonist -0.43, M1 ag confirm 7.2 and M4 agonist ctr 7.9.
Screening COc1cc(OC)c(-c2nnc(-c3ccc(OC)c(OC)c3OC)o2)cc1OC returned M1 agonist 4.5*, AP ELISA ortho -7, mHtt clearance 9, D1 allo mod -0.67, M1 antagonist -0.34, M1 ag confirm -30* and M4 agonist ctr -60.
`CCCOc1ccc(N2C(=O)CC(N3CCC(c4nncn4CC)CC3)C2=O)cc1` (centres undefined) gave M1 agonist -0.44, AP ELISA ortho 0, D1 allo mod 0.0097 and M1 antagonist 0.031.
CCOC(=O)C(NC(=O)N1CCCCC1)(c1ccccc1)C(F)(F)F (centres undefined) was read as M1 agonist 0.88, AP ELISA ortho 18, mHtt clearance 15, D1 allo mod 0.16 and M1 antagonist 0.23.
For CC(Nc1ncnc2nc[nH]c12)c1ccccc1 (centres undefined) the results were M1 agonist 2.8*, AP ELISA ortho -7, D1 allo mod -0.81, M1 antagonist 0.32, M1 ag confirm -14 and M4 agonist ctr -29.
`CC(=O)c1c(C)[nH]c(C(=O)OCc2nnc(-c3ccccc3)o2)c1C` gave M1 agonist 2.8*, AP ELISA ortho 15, mHtt clearance -8, D1 allo mod -0.98, M1 antagonist -0.2, M1 ag confirm inconclusive and M4 agonist ctr -70*.
`COCC(C)n1c(C)cc(C(=O)CSc2nc3ccccc3c(=O)[nH]2)c1C` (centres undefined) gave M1 agonist 2.8*, AP ELISA ortho 19, M1 antagonist 0.74, M1 ag confirm -15 and M4 agonist ctr -21.
Screening COC(=O)C(C)Sc1nc2c(c(=O)n(C)c(=O)n2C)n1CCC(C)C (centres undefined) returned M1 agonist 0.62 and M1 antagonist -1.2.
Screening Cn1c(CN2CCCC2)nc2cc(NC(=O)Nc3ccccc3)ccc21 returned M1 agonist 0.22, AP ELISA ortho 11, D1 allo mod -2.5 and M1 antagonist -1.6.
Screening O=C(NCc1ccco1)C1Cc2ccccc2CN1S(=O)(=O)c1ccccc1F (centres undefined) returned M1 agonist -0.36, AP ELISA ortho 14, D1 allo mod -1.2 and M1 antagonist 0.013.
For CCOC(=O)C1=C(N)OC2=C(C(=O)CC(C)(C)C2)C1c1ccccc1OCC#N (centres undefined) the results were M1 agonist -0.7, AP ELISA ortho -19, D1 allo mod 0.3 and M1 antagonist 0.041.
For O=C(Nc1ccc(O)cc1)c1cc2n(n1)C(C(F)(F)F)CC(c1ccco1)N2 (centres undefined) the results were M1 agonist -2.3*, AP ELISA ortho -4, D1 allo mod -0.023, M1 antagonist 0.38, M1 ag confirm -10 and M4 agonist ctr -52.
COc1nc(N2CCCCCC2)nc(N2CCCCCC2)n1 was read as M1 agonist -0.2, AP ELISA ortho 0, mHtt clearance -34, D1 allo mod 0.018 and M1 antagonist 0.45.
For COc1cccc(C(c2nnnn2Cc2ccccc2)N2CCN(C(=O)c3ccco3)CC2)c1OC (centres undefined) the results were M1 agonist -2.3*, AP ELISA ortho -3, mHtt clearance 47, D1 allo mod 0.15, M1 antagonist -11*, M1 ag confirm -13, M4 agonist ctr -13, M1 antag confirm 514 and mGluR4 antag 184.
Screening CC(=O)OC1=C(C#N)Cn2ccc3cccc1c32 returned M1 agonist 9*, AP ELISA ortho -12, mHtt clearance -60, D1 allo mod -0.26, M1 antagonist 0.58, M1 ag confirm 39 and M4 agonist ctr 21.
